Entries after “also recorded” stand apart in the source; their conditions may differ.

Data on four compounds can be found in article PMC8286830 (Biochemical Journal, 2021).

The target in data set [1] is T1, Δ21TgCEN1 (Toxoplasma gondii, UniProt A0A125YHX7).
T1 sequence (A0A125YHX7 22-169): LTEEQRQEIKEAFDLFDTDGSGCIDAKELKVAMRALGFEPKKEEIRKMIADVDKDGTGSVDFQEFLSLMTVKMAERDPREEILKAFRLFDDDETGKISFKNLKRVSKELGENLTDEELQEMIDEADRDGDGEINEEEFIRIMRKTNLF
As to the kind of experiment: DLS particle size / count rate of Δ21TgCEN1. The class given is physicochemical. To be noted: 50 µM N21, 1 mM CaCl2. A digest of the protocol:
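Recombinant tag-free Δ21TgCEN1 from E. coli Rosetta (Ni affinity, TEV cleavage). For DLS, 10 µM protein in 20 mM Tris–HCl, 20 mM KCl pH 7.5 with 1 mM CaCl2 at 37°C was spun at 21 000 g for ≥30 min, then measured before and after adding 50 µM N21 peptide. Diameter was reported as number distribution. In parallel, A340 turbidity of 20 µM protein was followed over time.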

Data set [2] is described as follows: Turbidimetry at 340 nm, N21 peptide alone. To be noted: 1 mM CaCl2, 20 mM Tris–HCl, 20 mM KCl pH 7.5, 37°C, turbidity at 340 nm. It counts as physicochemical. In outline: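 Synthetic N21 peptide (>90% HPLC purity, mass confirmed by ESI-MS) alone with 1 mM CaCl2 in 20 mM Tris–HCl, 20 mM KCl pH 7.5 at 37°C. Absorbance at 340 nm recorded over time in 1 cm quartz cuvettes.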

Data set [3] concerns the target T1, Δ21TgCEN1. As to the kind of experiment: Turbidimetry at 340 nm, Δ21TgCEN1. It counts as physicochemical. To be noted: 20 µM Δ21TgCEN1 + 50 µM N21, 1 mM CaCl2, 20 mM KCl pH 7.5, 37°C. In outline: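 Construct lacking residues 1–21 (E. coli Rosetta) at 20 µM in 20 mM Tris–HCl, 20 mM KCl pH 7.5, 1 mM CaCl2, 37°C. A340 followed over time, before and after adding 50 µM synthetic N-terminal peptide (residues 1–21). Peptide alone with CaCl2 run as a control trace.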

The subject of data set [4] is TgCEN1. As to the kind of experiment: Turbidimetry at 340 nm, TgCEN1 self-assembly. It counts as physicochemical, Toxoplasma gondii. To be noted: increasing ANS concentrations, 1 mM CaCl2, 20 mM KCl, pH 7.5, 37°C. In outline:
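Full-length protein (E. coli Rosetta) at 20 µM in 20 mM Tris–HCl, 20 mM KCl pH 7.5, 37°C, A340 recorded versus time. Run with 1 mM CaCl2, with 1 mM EGTA, or with EGTA added to Ca2+-saturated protein. Ca2+ series 5–2000 µM, read at 25 min versus metal/protein ratio. Also varied: temperature 4–45°C, protein 5–50 µM, KCl 0–150 mM, and 600 µM ANS.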

Data set [5] relates to TgCEN1. As to the kind of experiment: DLS particle size of TgCEN1. The class given is physicochemical, Toxoplasma gondii. To be noted: 600 µM ANS, 1 mM CaCl2, 20 mM Tris–HCl, 20 mM KCl pH 7.5, 37°C.
For data set [6], the target named is T2, C-TgCEN1 (Toxoplasma gondii, UniProt A0A125YHX7). As to the kind of experiment: DLS particle size of C-TgCEN1. The class given is physicochemical. A digest of the protocol:
(§1)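 Domains produced in E. coli Rosetta: N-domain residues 1–94 and C-domain 95–169. […] 10 µM protein in 20 mM Tris–HCl pH 7.5, 1 mM CaCl2, at selected KCl concentrations or with 600 µM ANS. Samples centrifuged at 21 000 g for ≥30 min; filtered buffers. Hydrodynamic diameter reported as number distribution (633 nm laser, 173°).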

A further data set deals with N-TgCEN1. As to the kind of experiment: DLS particle size of N-TgCEN1. It counts as physicochemical, Toxoplasma gondii. To be noted: 600 µM ANS, 10 µM N-TgCEN1, 1 mM CaCl2. A digest of the protocol:
as §1

Data set [7] can be described thus: Far-UV CD of the substance alone. To be noted: 20 µM, aqueous solution, 50 mM Tris–HCl, 150 mM KCl pH 7.5, 25°C. The class given is physicochemical. In outline: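 Synthetic peptide (>90% HPLC purity, mass confirmed by ESI-MS), quantified by ε280 = 5500 M−1 cm−1, at 20 µM. Buffer: 50 mM Tris–HCl, 150 mM KCl pH 7.5, 0.5 mM DTT with 5 mM CaCl2 or EGTA. Spectra 200–250 nm, 0.1 cm cell, 25°C, average of five accumulations, buffer spectrum subtracted.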

The target in data set [8] is T2, C-TgCEN1. As to the kind of experiment: Turbidimetry at 340 nm, C-TgCEN1. The class given is physicochemical. To be noted: 20 µM, 1 mM CaCl2, 20 mM KCl pH 7.5, 37°C. In outline: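 Recombinant N-domain (1–94) or C-domain (95–169), Ni-affinity purified. A340 followed over time in a 1 cm cuvette. Standard conditions: 20 µM protein, 20 mM Tris–HCl, 20 mM KCl pH 7.5, 1 mM CaCl2, 37°C. Conditions also varied: CaCl2 0–2 mM, temperature 4–45°C, protein 5–50 µM, KCl 0–150 mM, or 600 µM ANS added.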

In another data set the test system is EoCEN. To be noted: addition of XPC peptide; cited from earlier work.
The mark [9] stands for this setting: 600 µM ANS, 10 µM C-TgCEN1, 1 mM CaCl2.

As to 1-MHSRKGASSLPRGRGAGKKTE-21 [N21], the “DLS count rate of Δ21TgCEN1 with N21” value on Δ21TgCEN1 [1] is on record as “increase”. In [2], the “Ca^2+-induced aggregation of peptide alone” value is listed as “did not aggregate upon addition of Ca^2+ in solution”. The “Δ21TgCEN1 light scattering at 340 nm with N21” value at Δ21TgCEN1 [3] is “an increase in the light scattering at 340 nm”.

With `O=S(=O)(O)c1cccc2cccc(Nc3ccccc3)c12` [ANS, 1-anilino-8-naphthalenesulphonic acid, reference compound], the “TgCEN1 final turbidity at 340 nm with ANS” value with TgCEN1 [4] was “decreased at increasing ANS concentrations; also recorded: only partially quenched the aggregation process”. Besides, in the data set with TgCEN1 [5], the “hydrodynamic diameter of TgCEN1 particles with ANS” value is ~238 nm. On C-TgCEN1 [6] (setting [9]), the “diameter of new species of C-TgCEN1 with ANS (larger)” value was 35 ± 1 nm and the “diameter of new species of C-TgCEN1 with ANS (smaller)” value came to 7.96 ± 0.01 nm. Further, the “effect of ANS on association of N-TgCEN1” value in the data set with N-TgCEN1 was “no effect”.

In the case of “C-TgCEN1: C-terminal domain of TgCEN1, 95–169 aa”, the “far-UV CD conformation alone” value in data set [7] is reported as “well-folded”. Further, the “turbidity at 340 nm” value in the data set with C-TgCEN1 [8] is “no turbidity changes at 340 nm”. This compound displayed a particle diameter with C-TgCEN1 [6] (10 µM, 1 mM CaCl2, 20 mM Tris–HCl, 20 mM KCl pH 7.5) of 311 ± 1 nm. Besides, the “DLS profile vs salt” value with C-TgCEN1 [6] (10 µM, selected KCl concentrations, 1 mM CaCl2) is “only small changes in the DLS profiles”.

For “XPC peptide: XPC peptide added to centrin from Euplotes octocarinatus (EoCEN), cited ref 43 (NWKLLAKGLLIRERLKR)”, in the data set on EoCEN, the “effect on protein aggregates” value is “dissociation of protein aggregates”.
